Measurements from the RNAGym collection of RNA variant scans (doi:10.1126/science.aae0568).
Fewer inactive variants are shown than the library holds.

B1: tRNA (parent)
chain: GUUCCGUUGGCGUAAUGGUAACGCGUCUCCCUCCUAAGGAGAAGACUGCGGGUUCGAGUCCCGUACGGAACG

Variants of: B1
Assay: yeast fitness relative to wild type (ratio to wild type); higher = fitter; tRNA-Arg(CCU), competitive growth, 37 C, YPD
Method in brief: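 Start and end populations of a pooled competition were compared by 100-nucleotide paired-end sequencing of gene amplicons. The Saccharomyces cerevisiae strains carried tRNA-Arg(CCU) gene variants at the native genomic locus, synthesised with a 3% per-site mutation rate at 69 sites, and competed in YPD at 37°C for 24 hours in six parallel replicates. Darwinian fitness relative to wild type was based on the change in genotype frequencies. Genotypes required ≥ 100 starting reads, and estimates < 0.5 were set to 0.5.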
G10A A65G A70C gave a yeast fitness of 0.65.
In the case of G10A A20G U26C G39A G50A, the yeast fitness is reported as at most 0.5.
G10A A36C A45C gave a yeast fitness of 0.634.
In the case of G10A A15C A45C C49G G67U A69C, the yeast fitness is reported as at most 0.5.
For G10A A15G C34G G68C, the yeast fitness was at most 0.5.
For G10A A15G C34G G68A, the yeast fitness was at most 0.5.
Variant G10A A20C G38A G41A C49U A65U has a yeast fitness of at most 0.5.
With G10A A37C A42G the yeast fitness was at most 0.5.
Variant G10A A20U U35C G48C C60A has a yeast fitness of at most 0.5.
Variant G10A A57U U59A A65C has a yeast fitness of 0.561.
G10A A14U U19A G23C C29A C66A gave a yeast fitness of at most 0.5.
G10A A20G C46U G50U C55U gave a yeast fitness of at most 0.5.
In the case of G10A A15U A70G, the yeast fitness is reported as at most 0.5.
In the case of G10A A15U A21C G25C C62A, the yeast fitness is reported as at most 0.5.
For G10A A43U A69C, the yeast fitness was 0.887.
Variant G10A A57U A65C A70G has a yeast fitness of at most 0.5.
G10A A15U A36U G63A gave a yeast fitness of at most 0.5.
In the case of G10A C11G C31U A37C, the yeast fitness is reported as at most 0.5.
Variant G10A A14U C66U has a yeast fitness of at most 0.5.
Variant G10A A15U A21C G25C G56A has a yeast fitness of at most 0.5.
Work on G10A A20C C27G A40G A70C yielded a yeast fitness of at most 0.5.
For G10A A14U C30U A37C U53A, the yeast fitness was at most 0.5.
In the case of G10A A36C A37G C49A, the yeast fitness is reported as at most 0.5.
For G10A C22U G56C A70U, the yeast fitness was at most 0.5.
G10A A20C A57C showed a yeast fitness of at most 0.5.
Variant G10A A42U has a yeast fitness of 0.805.
G9U A69C showed a yeast fitness of 0.909.
Variant G10A C11U C29A C34A G44A A69C has a yeast fitness of at most 0.5.
For G10A C11A A14G A15G G38A, the yeast fitness was at most 0.5.
G10A A42G A65G gave a yeast fitness of at most 0.5.
G10A A21G C22A C31A A40G C46G gave a yeast fitness of at most 0.5.
G10A A40U G52C showed a yeast fitness of at most 0.5.
With G10A A14G C27U A40C U47A G48C the yeast fitness was at most 0.5.
For G10A A43C, the yeast fitness was 0.811.
For G10A A43G, the yeast fitness was 0.65.
G10A A36C C66U showed a yeast fitness of at most 0.5.
Work on G9U A43G yielded a yeast fitness of 0.817.
In the case of G10A A21G A40U, the yeast fitness is reported as 0.558.
Work on G10A A15U yielded a yeast fitness of 0.681.
G10A A15C showed a yeast fitness of 0.613.
Work on G10A A37U G39A A57U yielded a yeast fitness of at most 0.5.
Variant G9U C34U G41A has a yeast fitness of at most 0.5.
G10A A36C A42U showed a yeast fitness of 0.557.
For G10A A20U C30A C62U, the yeast fitness was at most 0.5.
For G9U C24G C55U C66U, the yeast fitness was at most 0.5.
In the case of G10A A36C A45C A70U, the yeast fitness is reported as at most 0.5.
For G10A A15C A45C C49G, the yeast fitness was 0.553.
For G10A A21U A43U A45U G50C, the yeast fitness was at most 0.5.
For G10A A36G G38C, the yeast fitness was at most 0.5.
G10A A14C U32A showed a yeast fitness of at most 0.5.
G10A C11U showed a yeast fitness of 0.777.
With G10A C11G the yeast fitness was 0.565.
G10A A37U A65U gave a yeast fitness of at most 0.5.
G9U A20C C29U G50C U59G C62U G68A gave a yeast fitness of at most 0.5.
With G10A A21C C22A G25C G38A U59A C60U the yeast fitness was at most 0.5.
In the case of G10A C22U C27U C33U A43U U54C, the yeast fitness is reported as at most 0.5.
Work on G10A A14G C29G yielded a yeast fitness of at most 0.5.
With G10A A15C G25A the yeast fitness was 0.582.
Work on G10A A15U A21C G25C C66U G67U G68A yielded a yeast fitness of at most 0.5.
In the case of G10A A43G G52C U53C G63C, the yeast fitness is reported as at most 0.5.
With G10A A21G A65U A69C the yeast fitness was 0.777.
Work on G10A A20U C30U G56A A65G C66A G68C yielded a yeast fitness of at most 0.5.
G10A A20G G41A C49U U53A C66G showed a yeast fitness of at most 0.5.
In the case of G10A A20C C27G A40G G56C, the yeast fitness is reported as at most 0.5.
Work on G10A A21G C24A C66U yielded a yeast fitness of at most 0.5.
With G10A A15C C34A C49U C61G the yeast fitness was 0.603.
G10A A14U C31A U35G C46A A65U showed a yeast fitness of at most 0.5.
Work on G10A A45U G48A yielded a yeast fitness of at most 0.5.
Variant G10A A14C C22U has a yeast fitness of at most 0.5.
For G10A A15C G25A C55G U59C C60U G67U, the yeast fitness was at most 0.5.
Work on G10A A21U C27U C49A U64C yielded a yeast fitness of at most 0.5.
For G9U C22G A70U, the yeast fitness was 0.623.
G9U C24U U35A A40G C60A G67C gave a yeast fitness of at most 0.5.
Work on G10A C11U A36G G67C yielded a yeast fitness of 0.572.
With G10A A37G the yeast fitness was 0.551.
Variant G10A A37C has a yeast fitness of 0.741.
Variant G10A A37U has a yeast fitness of 0.622.
Work on G10A A20C G38A G41A A65C yielded a yeast fitness of at most 0.5.
G10A A43G G50A showed a yeast fitness of 0.573.
G10A A15G A42C G50C gave a yeast fitness of at most 0.5.
G9U U16G gave a yeast fitness of 0.612.
Variant G10A A20U has a yeast fitness of 0.786.
G10A A20G gave a yeast fitness of 0.649.
For G10A C22U A70U, the yeast fitness was at most 0.5.
G10A C11A A20U C66G gave a yeast fitness of at most 0.5.
With G10A A65U G68A the yeast fitness was at most 0.5.
Variant G10A A20U A45U C55U A70C has a yeast fitness of 0.576.
Work on G10A A15G C49G G68U yielded a yeast fitness of at most 0.5.
G10A C22A A43G C55A gave a yeast fitness of at most 0.5.
For G10A C11A A15C C24A C34A C46G G51A, the yeast fitness was at most 0.5.
With G10A C11G G44A C49G A65U the yeast fitness was at most 0.5.
Work on G10A A36C A43U yielded a yeast fitness of 0.573.
G10A A15G G38C gave a yeast fitness of at most 0.5.
G9U C11A A14G C24U G41C C55G gave a yeast fitness of at most 0.5.
G10A C11A A15C C24A gave a yeast fitness of at most 0.5.
G10A A69C A70C showed a yeast fitness of at most 0.5.
Work on G10A A14U A20G U26G C31G C34G A42U A43C G50C G63A yielded a yeast fitness of at most 0.5.
With G10A A42U U59A the yeast fitness was at most 0.5.
In the case of G10A A45U U53G A65C, the yeast fitness is reported as at most 0.5.
Variant G10A A21G G67C has a yeast fitness of 0.617.
In the case of G10A A70U, the yeast fitness is reported as 0.894.
In the case of G10A A70C, the yeast fitness is reported as 0.856.
Variant G9U G63A A65U has a yeast fitness of at most 0.5.
G10A A36G U59C A70G showed a yeast fitness of at most 0.5.
With G10A A57C C66G the yeast fitness was at most 0.5.
Work on G10A A36U A43G yielded a yeast fitness of 0.607.
Variant G10A A45C has a yeast fitness of 0.66.
Variant G10A A45U has a yeast fitness of 0.673.
For G10A C11U A15G C30U U47C C61G A69C, the yeast fitness was at most 0.5.
G9U C29G A65U showed a yeast fitness of at most 0.5.
In the case of G10A C22G G58C, the yeast fitness is reported as at most 0.5.
With G10A A21C G52C the yeast fitness was at most 0.5.
G10A A40C gave a yeast fitness of 0.771.
Work on G10A A14C yielded a yeast fitness of 0.539.
Work on G10A A14G yielded a yeast fitness of 0.671.
With G9U G39C A70C the yeast fitness was at most 0.5.
Variant G10A A21G C30A A42C has a yeast fitness of at most 0.5.
With G10A A20G U26C A69C A70G the yeast fitness was at most 0.5.
G9U U13C A57C C66A showed a yeast fitness of at most 0.5.
G10A A15G A65U showed a yeast fitness of 0.702.
Variant G10A A20G A40C A42C has a yeast fitness of at most 0.5.
Variant G10A A45C C49U has a yeast fitness of 0.652.
Work on G10A A21C C61G U64C yielded a yeast fitness of at most 0.5.
In the case of G9U C24G A45C, the yeast fitness is reported as at most 0.5.
For G9U A65U, the yeast fitness was 0.639.
For G10A A43G G56U A69G, the yeast fitness was at most 0.5.
In the case of G10A A57U, the yeast fitness is reported as 0.607.
G10A A57G showed a yeast fitness of 0.852.
G10A C11U U35A C61U gave a yeast fitness of at most 0.5.
In the case of G10A A65C, the yeast fitness is reported as 0.786.
Work on G10A A65U yielded a yeast fitness of 0.788.
G10A A36U gave a yeast fitness of 0.596.
G10A A36G A65U showed a yeast fitness of at most 0.5.
G10A A21C C24A A65C G68C showed a yeast fitness of at most 0.5.
G10A A21C C66U showed a yeast fitness of 0.531.
Work on G10A A14C C27G C46G A65G yielded a yeast fitness of at most 0.5.
Work on G10A A21G C29A U53C C61G G67A A69C yielded a yeast fitness of at most 0.5.
Variant G10A A57U A65U has a yeast fitness of at most 0.5.
Work on G10A A57U U59C yielded a yeast fitness of at most 0.5.
G10A A69U gave a yeast fitness of 0.732.
Variant G10A A69C has a yeast fitness of 0.858.
With G10A A69G the yeast fitness was 0.641.
Variant G10A A21G C27U A40U has a yeast fitness of at most 0.5.
In the case of G10A A21C, the yeast fitness is reported as 0.693.
For G10A A21U, the yeast fitness was 0.609.
G10A A21G gave a yeast fitness of 0.878.
G10A A14G A70C gave a yeast fitness of 0.535.
G9U G63A gave a yeast fitness of 0.71.
Work on G9U C33U A43U U59G yielded a yeast fitness of 0.676.
With G10A A21U A70C the yeast fitness was at most 0.5.
In the case of G10A C11U C24A C55G, the yeast fitness is reported as 0.595.
G10A A15C G39C showed a yeast fitness of at most 0.5.
Variant G10A A21C A57U has a yeast fitness of at most 0.5.
G10A A15C C34A G56A gave a yeast fitness of at most 0.5.
For G10A A21G A65C, the yeast fitness was 0.545.
For G10A A14C C34U A42G A65U G68A, the yeast fitness was at most 0.5.
G10A C22G C27U G56A C66G showed a yeast fitness of 0.504.
Work on G10A A20C G38A G41A C49U A57U yielded a yeast fitness of at most 0.5.
Variant G10A A14G C46A A57G has a yeast fitness of at most 0.5.
With G10A A14G C33U the yeast fitness was at most 0.5.
G10A C22U gave a yeast fitness of 0.647.
With G10A A20G C29U C49U G56A G63A the yeast fitness was at most 0.5.
For G10A A21G C22U C55U, the yeast fitness was at most 0.5.
G10A A15U A21C G25C gave a yeast fitness of 0.533.
Work on G10A A15U G17C A45U C49G A70U yielded a yeast fitness of at most 0.5.
G9U A21C A42U G44C U53C gave a yeast fitness of at most 0.5.
With G9U G68C the yeast fitness was 0.77.
